We go through 12 molecules from ChEMBL document CHEMBL1140949, “Synthesis and evaluation of vancomycin aglycon analogues that bear modifications in the N-terminal D-leucyl amino acid” (2009).

One assay deals with Staphylococcus aureus. The assay can be described thus: Antimicrobial activity against vancomycin-sensitive Staphylococcus aureus ATCC 25923 after 24 hrs by microtiter plate based antimicrobial assay. The assay is classed as functional. Particulars: ATCC 25923, 24 h. The method, boiled down: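 Microtiter plate broth assay against vancomycin-sensitive S. aureus ATCC 25923. Unstable hydrazine-bearing analogues were tested within one day of freeing the hydrazine. They were used as crude deprotected material without reverse-phase HPLC purification, because purification caused decomposition.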

The subject of another assay is Enterococcus faecalis. The assay can be described thus: Antimicrobial activity against vancomycin-resistant Enterococcus faecalis BM4166 after 24 hrs by microtiter plate based antimicrobial assay. The assay is classed as functional. The method, boiled down:
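VanA-type vancomycin-resistant E. faecalis BM4166, with inducible resistance that switches cell-wall precursors from D-Ala-D-Ala to D-Ala-D-Lac on glycopeptide exposure. MIC measured in a microtiter plate format. Unstable hydrazine analogues were assayed within one day of deprotection, as crude material without HPLC purification.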

In brackets after ≈: the same amount, converted by molar mass.

As a reminder, the MIC is the least concentration at which growth counts as inhibited. The low end stands for inhibition by little substance, the high end for a need for much substance. Turning to `CN[C@H](Cc1cccc(NC(=N)N)c1)C(=O)N[C@H]1C(=O)N[C@@H](CC(N)=O)C(=O)N[C@H]2C(=O)N[C@H]3C(=O)N[C@H](C(=O)N[C@H](C(=O)O)c4cc(O)cc(O)c4-c4cc3ccc4O)[C@H](O)c3ccc(c(Cl)c3)Oc3cc2cc(c3O)Oc2ccc(cc2Cl)[C@H]1O.O=C(O)C(F)(F)F`, the MIC is 10 µg/mL in the assay on Staphylococcus aureus and 320 µg/mL in the assay on Enterococcus faecalis.
For `CN[C@H](Cc1cccc(NN)c1)C(=O)N[C@H]1C(=O)N[C@@H](CC(N)=O)C(=O)N[C@H]2C(=O)N[C@H]3C(=O)N[C@H](C(=O)N[C@H](C(=O)O)c4cc(O)cc(O)c4-c4cc3ccc4O)[C@H](O)c3ccc(c(Cl)c3)Oc3cc2cc(c3O)Oc2ccc(cc2Cl)[C@H]1O.O=C(O)C(F)(F)F` the same measures were 10 µg/mL and 320 µg/mL.
For `CN[C@H](Cc1cccc(N)c1)C(=O)N[C@H]1C(=O)N[C@@H](CC(N)=O)C(=O)N[C@H]2C(=O)N[C@H]3C(=O)N[C@H](C(=O)N[C@H](C(=O)O)c4cc(O)cc(O)c4-c4cc3ccc4O)[C@H](O)c3ccc(c(Cl)c3)Oc3cc2cc(c3O)Oc2ccc(cc2Cl)[C@H]1O.O=C(O)C(F)(F)F` the same measures were 20 µg/mL and 320 µg/mL.
In the same order, the values of `CN[C@H](Cc1cccc(CN)c1)C(=O)N[C@H]1C(=O)N[C@@H](CC(N)=O)C(=O)N[C@H]2C(=O)N[C@H]3C(=O)N[C@H](C(=O)N[C@H](C(=O)O)c4cc(O)cc(O)c4-c4cc3ccc4O)[C@H](O)c3ccc(c(Cl)c3)Oc3cc2cc(c3O)Oc2ccc(cc2Cl)[C@H]1O.O=C(O)C(F)(F)F` are greater than 10 µg/mL and 640 µg/mL.
Take `CN[C@H](COC(C)(C)C)C(=O)N[C@H]1C(=O)N[C@@H](CC(N)=O)C(=O)N[C@H]2C(=O)N[C@H]3C(=O)N[C@H](C(=O)N[C@H](C(=O)O)c4cc(O)cc(O)c4-c4cc3ccc4O)[C@H](O)c3ccc(c(Cl)c3)Oc3cc2cc(c3O)Oc2ccc(cc2Cl)[C@H]1O.O=C(O)C(F)(F)F`: the MIC in the assay on Staphylococcus aureus was found to be 20 µg/mL; in the assay on Enterococcus faecalis, 320 µg/mL.
As for `CN[C@@H](C(=O)N[C@H]1C(=O)N[C@@H](CC(N)=O)C(=O)N[C@H]2C(=O)N[C@H]3C(=O)N[C@H](C(=O)N[C@H](C(=O)O)c4cc(O)cc(O)c4-c4cc3ccc4O)[C@H](O)c3ccc(c(Cl)c3)Oc3cc2cc(c3O)Oc2ccc(cc2Cl)[C@H]1O)[C@H](C)O.O=C(O)C(F)(F)F`, the figures for the MIC against Staphylococcus aureus and in the assay on Enterococcus faecalis were 40 µg/mL and 800 µg/mL, respectively.
`CN[C@H](CO)C(=O)N[C@H]1C(=O)N[C@@H](CC(N)=O)C(=O)N[C@H]2C(=O)N[C@H]3C(=O)N[C@H](C(=O)N[C@H](C(=O)O)c4cc(O)cc(O)c4-c4cc3ccc4O)[C@H](O)c3ccc(c(Cl)c3)Oc3cc2cc(c3O)Oc2ccc(cc2Cl)[C@H]1O.O=C(O)C(F)(F)F`: the MIC is 40 µg/mL with Staphylococcus aureus and 800 µg/mL in the assay with Enterococcus faecalis.
As for `CCNC(=O)Nc1cccc(C[C@@H](NC)C(=O)N[C@H]2C(=O)N[C@@H](CC(N)=O)C(=O)N[C@H]3C(=O)N[C@H]4C(=O)N[C@H](C(=O)N[C@H](C(=O)O)c5cc(O)cc(O)c5-c5cc4ccc5O)[C@H](O)c4ccc(c(Cl)c4)Oc4cc3cc(c4O)Oc3ccc(cc3Cl)[C@H]2O)c1.O=C(O)C(F)(F)F`, the MIC was 31 µg/mL against Staphylococcus aureus and 640 µg/mL against Enterococcus faecalis.
In the same order, the values of `CN[C@H](Cc1cccc(CNN)c1)C(=O)N[C@H]1C(=O)N[C@@H](CC(N)=O)C(=O)N[C@H]2C(=O)N[C@H]3C(=O)N[C@H](C(=O)N[C@H](C(=O)O)c4cc(O)cc(O)c4-c4cc3ccc4O)[C@H](O)c3ccc(c(Cl)c3)Oc3cc2cc(c3O)Oc2ccc(cc2Cl)[C@H]1O.O=C(O)C(F)(F)F` are 1.25 µg/mL and 170 µg/mL.
In the same order, the values of `CN[C@H](CCNN)C(=O)N[C@H]1C(=O)N[C@@H](CC(N)=O)C(=O)N[C@H]2C(=O)N[C@H]3C(=O)N[C@H](C(=O)N[C@H](C(=O)O)c4cc(O)cc(O)c4-c4cc3ccc4O)[C@H](O)c3ccc(c(Cl)c3)Oc3cc2cc(c3O)Oc2ccc(cc2Cl)[C@H]1O.O=C(O)C(F)(F)F` are 10 µg/mL and greater than 400 µg/mL.
Consider `CN[C@H](CC(C)C)C(=O)N[C@H]1C(=O)N[C@@H](CC(N)=O)C(=O)N[C@H]2C(=O)N[C@H]3C(=O)N[C@H](C(=O)N[C@H](C(=O)O)c4cc(O)cc(O)c4-c4cc3ccc4O)[C@H](O)c3ccc(c(Cl)c3)Oc3cc2cc(c3O)Oc2ccc(cc2Cl)[C@H]1O` [VANCOMYCIN AGLYCON], for which the MIC against Staphylococcus aureus turned out to be 0.625 µg/mL (≈ 0.546 µM); with Enterococcus faecalis, 640 µg/mL (≈ 559 µM).
In the case of `CN[C@H](CC(C)C)C(=O)N[C@H]1C(=O)N[C@@H](CC(N)=O)C(=O)N[C@H]2C(=O)N[C@H]3C(=O)N[C@H](C(=O)N[C@H](C(=O)O)c4cc(O)cc(O)c4-c4cc3ccc4O)[C@H](O)c3ccc(c(Cl)c3)Oc3cc2cc(c3O[C@@H]2O[C@H](CO)[C@@H](O)[C@H](O)[C@H]2O[C@H]2C[C@](C)(N)[C@H](O)[C@H](C)O2)Oc2ccc(cc2Cl)[C@H]1O` [VANCOMYCIN], the MIC turned out to be 1.25 µg/mL (≈ 0.863 µM) in the assay with Staphylococcus aureus and 2000 µg/mL (≈ 1380 µM) with Enterococcus faecalis.
